Here are results for 17 compounds from ChEMBL document CHEMBL4840305, “Structure-guided design and development of novel N-phenylpyrimidin-2-amine derivatives as potential c-Met inhibitors” (Eur J Med Chem, 2021).

Broadly, the IC50 is the point on the concentration scale where inhibition reaches its midpoint. Broadly, the Cmax is the peak of the concentration-time curve. By Tmax is commonly meant the time from dosing to the highest level. Broadly, the bioavailability is dose-corrected exposure relative to a reference, in per cent. As a reminder, the AUC(0-t) is the area under the concentration-time curve up to a stated or last time point. Read a low AUC(0-t) as less exposure. A word on the half-life: it is how long it takes for the measured level to halve. A lower half-life goes with fast loss.

In data set [1] the target is Hepatocyte growth factor receptor (Homo sapiens, UniProt P08581). Put plainly: Inhibition of c-MET kinase (unknown origin) using poly(Glu:Tyr)(4:1) as substrate by ELISA.
Chain of Hepatocyte growth factor receptor (P08581 whole entry): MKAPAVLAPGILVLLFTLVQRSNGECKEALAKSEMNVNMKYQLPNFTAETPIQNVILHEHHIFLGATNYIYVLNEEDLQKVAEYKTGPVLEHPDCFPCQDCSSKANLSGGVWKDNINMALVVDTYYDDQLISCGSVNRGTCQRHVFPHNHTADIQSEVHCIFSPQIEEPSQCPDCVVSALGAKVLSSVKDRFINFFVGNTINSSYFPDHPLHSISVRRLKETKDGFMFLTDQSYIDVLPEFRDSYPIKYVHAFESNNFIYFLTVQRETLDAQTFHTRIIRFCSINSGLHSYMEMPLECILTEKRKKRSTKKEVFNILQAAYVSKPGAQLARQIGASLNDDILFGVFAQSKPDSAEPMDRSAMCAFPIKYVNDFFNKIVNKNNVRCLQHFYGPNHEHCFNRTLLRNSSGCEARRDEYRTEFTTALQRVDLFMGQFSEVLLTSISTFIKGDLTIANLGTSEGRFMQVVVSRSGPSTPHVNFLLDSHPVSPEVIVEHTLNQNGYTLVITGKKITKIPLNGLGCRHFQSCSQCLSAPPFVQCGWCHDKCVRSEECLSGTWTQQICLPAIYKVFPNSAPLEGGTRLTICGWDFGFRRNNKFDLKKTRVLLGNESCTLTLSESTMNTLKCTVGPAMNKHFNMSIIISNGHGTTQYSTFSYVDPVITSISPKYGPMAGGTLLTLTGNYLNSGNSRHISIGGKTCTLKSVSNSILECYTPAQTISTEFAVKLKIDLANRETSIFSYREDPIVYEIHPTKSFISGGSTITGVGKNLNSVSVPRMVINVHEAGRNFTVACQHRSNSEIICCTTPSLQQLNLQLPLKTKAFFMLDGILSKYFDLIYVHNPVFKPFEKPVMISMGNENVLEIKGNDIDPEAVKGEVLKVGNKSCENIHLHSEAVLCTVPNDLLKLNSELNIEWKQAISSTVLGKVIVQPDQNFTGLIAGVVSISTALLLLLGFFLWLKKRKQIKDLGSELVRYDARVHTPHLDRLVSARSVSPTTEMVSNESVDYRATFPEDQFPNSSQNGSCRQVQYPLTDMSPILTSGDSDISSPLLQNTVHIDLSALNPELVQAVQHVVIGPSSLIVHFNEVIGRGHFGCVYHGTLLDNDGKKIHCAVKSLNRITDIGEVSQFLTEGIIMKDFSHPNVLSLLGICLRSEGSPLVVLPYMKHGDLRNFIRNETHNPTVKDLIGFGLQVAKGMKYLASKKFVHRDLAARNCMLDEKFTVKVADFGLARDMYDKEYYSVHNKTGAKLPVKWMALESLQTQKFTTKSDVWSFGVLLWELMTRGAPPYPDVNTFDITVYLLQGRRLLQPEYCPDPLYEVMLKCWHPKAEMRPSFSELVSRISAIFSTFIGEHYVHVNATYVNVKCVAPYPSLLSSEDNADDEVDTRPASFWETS
Data set [2] deals with HepG2. The data set is described as follows: cells. Particulars: Homo sapiens.
In data set [3] the test system is PC-3. The data set is described as follows: cells. As to conditions: Homo sapiens.
For data set [4], the system named is CAKI-1. The data set is described as follows: cells. As to conditions: Homo sapiens.
The test system of data set [5] is HCT-116. Put plainly: cells. As to conditions: Homo sapiens.
Data set [6] deals with PANC-1. The data set is described as follows: cells. As to conditions: Homo sapiens.
Data set [7] is described as follows: Apparent clearance during terminal phase in Sprague-Dawley rat at 4 mg/kg, iv by LC-MS/MS analysis. Type of data set: ADME, organism-based. As to conditions: in vivo. A digest of the protocol:
(§1)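 Male SD rats were used. Compound concentrations in plasma were measured by LC/MS/MS. The oral arm was dosed at 20 mg/kg.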

The nature of data set [8]: Apparent clearance during terminal phase in Sprague-Dawley rat at 20 mg/kg, po by LC-MS/MS analysis. The class given is ADME, organism-based. Particulars: in vivo, read-out: CLz/F (converted). In a few lines:
as §1

A short description of data set [9]: Cmax in Sprague-Dawley rat at 20 mg/kg, po by LC-MS/MS analysis. The class given is ADME, organism-based. Further details: route oral, dose 20 mg/kg. Particulars: in vivo. In a few lines:
as §1

Data set [10] can be described thus: Acute toxicity in ICR mouse assessed as animal survival at 1200 mg/kg, po measured on day 14 (reference value: 100%). Particulars: in vivo, time 14 day. The class given is organism-based.
Data set [11] in a line: Acute toxicity in ICR mouse assessed as animal survival at 1500 mg/kg, po measured on day 14 (reference value: 100%). As to conditions: in vivo, time 14 day. The class given is organism-based.
The target of data set [12] is Voltage-gated inwardly rectifying potassium channel KCNH2 (Homo sapiens, UniProt Q12809). Put plainly: Inhibition of human ERG.
Chain of Voltage-gated inwardly rectifying potassium channel KCNH2 (Q12809 whole entry): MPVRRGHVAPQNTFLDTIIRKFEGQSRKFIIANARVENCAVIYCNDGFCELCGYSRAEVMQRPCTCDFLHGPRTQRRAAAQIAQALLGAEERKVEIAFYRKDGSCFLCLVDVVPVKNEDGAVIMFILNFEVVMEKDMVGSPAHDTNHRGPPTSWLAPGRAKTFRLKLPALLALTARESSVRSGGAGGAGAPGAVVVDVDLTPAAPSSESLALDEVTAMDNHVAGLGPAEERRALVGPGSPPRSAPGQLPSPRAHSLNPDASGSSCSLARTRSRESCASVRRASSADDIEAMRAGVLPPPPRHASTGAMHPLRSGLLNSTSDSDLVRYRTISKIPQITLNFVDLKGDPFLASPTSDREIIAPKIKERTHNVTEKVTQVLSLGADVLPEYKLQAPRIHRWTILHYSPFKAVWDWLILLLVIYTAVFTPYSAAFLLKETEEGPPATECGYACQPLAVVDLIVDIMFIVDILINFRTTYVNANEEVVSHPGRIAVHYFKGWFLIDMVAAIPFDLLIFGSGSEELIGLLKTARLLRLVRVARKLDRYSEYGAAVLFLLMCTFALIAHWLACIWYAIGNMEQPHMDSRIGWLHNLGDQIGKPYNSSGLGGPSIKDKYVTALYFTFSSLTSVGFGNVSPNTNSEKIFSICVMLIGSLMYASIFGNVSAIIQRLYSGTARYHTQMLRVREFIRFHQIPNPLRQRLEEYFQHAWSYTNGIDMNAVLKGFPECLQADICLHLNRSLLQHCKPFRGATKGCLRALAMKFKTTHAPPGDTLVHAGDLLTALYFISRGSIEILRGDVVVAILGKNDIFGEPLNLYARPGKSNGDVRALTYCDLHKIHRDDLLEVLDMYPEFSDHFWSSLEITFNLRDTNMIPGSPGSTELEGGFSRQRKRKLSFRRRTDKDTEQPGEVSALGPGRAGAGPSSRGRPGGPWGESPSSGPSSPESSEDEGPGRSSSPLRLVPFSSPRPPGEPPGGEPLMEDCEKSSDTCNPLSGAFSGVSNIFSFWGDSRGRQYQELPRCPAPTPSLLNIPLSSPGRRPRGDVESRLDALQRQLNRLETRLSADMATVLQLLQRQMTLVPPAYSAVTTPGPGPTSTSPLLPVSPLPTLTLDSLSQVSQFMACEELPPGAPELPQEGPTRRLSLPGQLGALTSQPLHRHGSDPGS
The nature of data set [13]: Tmax in Sprague-Dawley rat at 20 mg/kg, po by LC-MS/MS analysis. The class given is ADME, organism-based. As to conditions: in vivo. In a few lines: as §1
A short description of data set [14]: Oral bioavailability in Sprague-Dawley rat at 20 mg/kg by LC-MS/MS analysis. Particulars: in vivo. Type of data set: ADME, organism-based. A digest of the protocol: as §1
Data set [15] can be described thus: Acute toxicity in ICR mouse assessed as abnormalities in kidneys at 600 to 1200 mg/kg, po administered as single dose and measured on day 14. Type of data set: organism-based. As to conditions: in vivo, 336 h, dose 600-1200 mg/kg, time 14 day.
The nature of data set [16]: Acute toxicity in ICR mouse assessed as abnormalities in heart at 600 to 1200 mg/kg, po administered as single dose and measured on day 14. The class given is organism-based. Particulars: in vivo, 336 h, dose 600-1200 mg/kg, time 14 day.
A short description of data set [17]: AUC(0 to t) in Sprague-Dawley rat at 20 mg/kg, po by LC-MS/MS analysis. The class given is ADME, organism-based. Further details: dose 20 mg/kg. Particulars: in vivo.
A short description of data set [18]: Half life in Sprague-Dawley rat at 4 mg/kg, iv by LC-MS/MS analysis. The class given is ADME, organism-based. As to conditions: in vivo. A digest of the protocol: as §1
Data set [19] can be described thus: Acute toxicity in ICR mouse assessed as animal survival at 600 mg/kg, po measured on day 14 (reference value: 100%). As to conditions: in vivo, time 14 day. The class given is organism-based.
Data set [20] can be described thus: Acute toxicity in ICR mouse assessed as animal survival at 1000 mg/kg, po measured on day 14 (reference value: 100%). As to conditions: in vivo, time 14 day. The class given is organism-based.
Data set [21] can be described thus: Half life in Sprague-Dawley rat at 20 mg/kg, po by LC-MS/MS analysis. The class given is ADME, organism-based. Particulars: in vivo. In a few lines:
as §1

A short description of data set [22]: Acute toxicity in ICR mouse assessed as animal survival at 800 mg/kg, po measured on day 14 (reference value: 100%). The class given is organism-based. Particulars: in vivo, time 14 day.
A short description of data set [23]: Acute toxicity in ICR mouse assessed as animal survival at 2000 mg/kg, po measured on day 14 (reference value: 100%). Particulars: in vivo, time 14 day. Type of data set: organism-based.
The nature of data set [24]: AUC(0 to t) in Sprague-Dawley rat at 4 mg/kg, iv by LC-MS/MS analysis. Further details: dose 4 mg/kg. As to conditions: in vivo. Type of data set: ADME, organism-based. In a few lines:
as §1

The nature of data set [25]: Cmax in Sprague-Dawley rat at 4 mg/kg, iv by LC-MS/MS analysis. Type of data set: ADME, organism-based. Further details: route intravenous, dose 4 mg/kg. As to conditions: in vivo. A digest of the protocol: as §1
Data set [26] in a line: Acute toxicity in ICR mouse assessed as abnormalities in liver at 600 to 1200 mg/kg, po administered as single dose and measured on day 14. The class given is organism-based. Particulars: in vivo, 336 h, dose 600-1200 mg/kg, time 14 day.

In the case of `O=C(Nc1ccc(Oc2ccnc(Nc3cccc(N4CCOCC4)c3)n2)cc1)c1ccccc1Nc1ccc(F)cc1`, in [1], the IC50 is greater than 1 µM.
As to `O=C1CCCc2cc(Nc3nccc(Oc4ccc(NC(=O)C5(C(=O)Nc6ccc(F)cc6)CC5)cc4)n3)ccc2N1`, the IC50 amounted to 3.24 µM in data set [2]; 2.6 µM in [3]; 1.47 µM in [4]; 3.14 µM in data set [5]; 3.28 µM in data set [6].
In the case of `CN1CCN(c2cccc(Nc3nccc(Oc4ccc(NC(=O)C5(C(=O)Nc6ccc(F)cc6)CC5)cc4)n3)c2)CC1`, the IC50 in data set [2] stood at 1.73 µM; in data set [3] it was 2.25 µM; in data set [4] it was 1.63 µM; in data set [5], 2.02 µM; in data set [6], 3.16 µM.
Turning to `COc1cc(C(=O)NCC2CC2)ccc1Nc1nccc(Oc2ccc(NC(=O)C3(C(=O)Nc4ccc(F)cc4)CC3)cc2)n1`, in data set [1], the IC50 was greater than 2 µM.
For `O=C(Nc1ccc(F)cc1)C1(C(=O)Nc2ccc(Oc3cc(Nc4cccc(N5CCOCC5)c4)ncn3)c(F)c2)CC1`, the IC50 in data set [2] was determined as 5.97 µM; in [3] it was 4.71 µM; in [4], 2.69 µM; in data set [5], 7.99 µM; in [6] it was 5.53 µM.
In the case of `Cc1c(C(=O)Nc2ccc(Oc3ccnc(Nc4cccc(N5CCOCC5)c4)n3)c(F)c2)c(=O)n(-c2ccccc2)n1C`, the IC50 in data set [2] is 2.1 µM; in data set [3], 1.8 µM; in data set [4], 1.88 µM; in data set [5] it was 2.34 µM; in data set [6], 2 µM.
The matching figures for `CNC(=O)c1cccc(Nc2nccc(Oc3ccc(NC(=O)C4(C(=O)Nc5ccc(F)cc5)CC4)cc3)n2)c1`: 7.01 µM, 1.93 µM, 3.31 µM, 3.56 µM and 2.85 µM.
The matching figures for `O=C(Nc1ccc(F)cc1)C1(C(=O)Nc2ccc(Oc3ccnc(Nc4cccc(N5CCOCC5)c4)n3)cc2)CC1`: 3.57 µM, 2.65 µM, 3.9 µM, 4.2 µM and 6.67 µM.
For the compound `COC(=O)c1ccc(Nc2nccc(Oc3ccc(NC(=O)C4(C(=O)Nc5ccc(F)cc5)CC4)cc3)n2)c(OC)c1`, the IC50 in data set [1] is greater than 2 µM.
`O=C(Nc1ccc(F)cc1)c1ccccc1Nc1ccc(Oc2ccnc(Nc3cccc(CN4CCOCC4)c3)n2)cc1` had a 50% inhibitory concentration (IC50) in data set [1] greater than 1 µM.
Still for that read-out and setting: the value for `COC(=O)c1ccc(Nc2nccc(Oc3ccc(NC(=O)C4(C(=O)Nc5ccc(F)cc5)CC4)cc3)n2)nc1` was greater than 2 µM; that for `O=C(Nc1ccc(F)cc1)c1ccccc1Nc1ccc(Oc2ccnc(Nc3cccc(N4CCOCC4)c3)n2)cc1` was greater than 1 µM.
Still for that read-out and setting: to `O=C(Nc1ccc(Oc2ccnc(Nc3cccc(CN4CCOCC4)c3)n2)cc1)c1ccccc1Nc1ccc(F)cc1` belongs greater than 1 µM.
With `Cc1c(C(=O)Nc2ccc(Oc3ccnc(Nc4cccc(N5CCOCC5)c4)n3)cc2)c(=O)n(-c2ccccc2)n1C`, in data set [7], the CLz/F stood at 6.83 mL/min/kg. Besides, in [8], the CL/F is 11 mL/min/kg. For the same compound, the Cmax in data set [9] came out at 3050 ng/mL; in data set [25] it was 2470 ng/mL. In addition, the survival at 336 h in [10] was 100%; in data set [11] it was 70%; in [19] it was 100%; in [20], 100%; in data set [22], 100%; in data set [23], 0%. Also, the IC50 in data set [2] was 1.34 µM; in data set [3] it was 1.34 µM; in data set [12], greater than 40 µM; in data set [4] it was 0.53 µM; in data set [5] it was 1.37 µM; in [6], 1.01 µM. Moreover, the Tmax in data set [13] is 6 h. In addition, the bioavailability in [14] amounted to 59.3%. Moreover, the Activity entry in [15], in data set [16] and in [26] was “Non-Toxic” throughout. In addition, the AUC(0-t) in data set [17] is 19000 ng·h/mL; in data set [24] it was 8220 ng·h/mL. Further, the half-life is 8.9 h in data set [18] and 9.04 h in data set [21].
Consider `O=C(Nc1ccc(F)cc1)C1(C(=O)Nc2ccc(Oc3ccnc(Nc4cccc(N5CCOCC5)c4)n3)c(F)c2)CC1`, for which the IC50 stood at 2.21 µM in [2]; 2.34 µM in data set [3]; 2.92 µM in [4]; 3.15 µM in data set [5]; 3.4 µM in [6].
`O=C(Nc1ccc(F)cc1)C1(C(=O)Nc2ccc(Oc3ccnc(Nc4cccc(N5CCOCC5)c4)c3)cc2)CC1`: the IC50 in [2] turned out to be 4.86 µM; in data set [3] it was 3.3 µM; in data set [4] it was 2.59 µM; in data set [5], 4.79 µM; in data set [6], 4.01 µM.
In the case of `COc1cc2nccc(Oc3ccc(NC(=O)C4(C(=O)Nc5ccc(F)cc5)CC4)cc3)c2cc1OC` [CABOZANTINIB], in data set [12], the IC50 was greater than 30 µM.
